The list is not random: actives were taken first. Their share in the collection is about 5.2%.
ALR H2O2 inh – human ALR oxidase inhibition via reduced H2O2; inhibition, % (test concentration not listed); AID 485317; purified ALR, DTT oxidation, H2O2 HRP-luminol luminescence; 290,000 compounds, 3.8% hits; P55789;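 active = mean replicate inhibition above about 79%, with every replicate also reaching it, limit read from the data; inconclusive = only one of the two criteria met; inactive = mean below limit and not every replicate reaching it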
Target sequence (P55789 whole entry, looked up): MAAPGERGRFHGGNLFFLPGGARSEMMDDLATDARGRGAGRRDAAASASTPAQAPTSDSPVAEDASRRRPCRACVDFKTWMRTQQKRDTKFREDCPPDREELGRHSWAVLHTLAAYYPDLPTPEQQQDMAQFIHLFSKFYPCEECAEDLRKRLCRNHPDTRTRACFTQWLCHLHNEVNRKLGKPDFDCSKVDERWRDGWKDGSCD
ZTA DNA inh – ZTA (EBV) inhibition in EBNA-1 counter-screen; P03206; inhibition, % at 11 µM; 320,000 compounds, 0.15% hits; ZTA-DNA binding, fluorescence polarization; in the data active = inhibition above about 33%
Target sequence (P03206 whole entry, looked up): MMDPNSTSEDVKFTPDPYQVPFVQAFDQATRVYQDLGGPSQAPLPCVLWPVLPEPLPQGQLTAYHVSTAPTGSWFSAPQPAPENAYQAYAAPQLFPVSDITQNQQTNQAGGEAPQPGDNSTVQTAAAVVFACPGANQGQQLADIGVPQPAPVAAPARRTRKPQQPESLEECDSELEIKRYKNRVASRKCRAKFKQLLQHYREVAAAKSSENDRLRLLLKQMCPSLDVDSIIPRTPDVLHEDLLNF
PfM18AAP inh-1 – blocks P. falciparum M18 aspartyl aminopeptidase; recombinant PfM18AAP, H-Glu-NHMec fluorogenic cleavage; 290,000 compounds, 1.2% hits; inhibition, % at 7.35 µM;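 active = inhibition above the campaign mean inhibition over all tested compounds plus 3 SD, cut at about 28% in these data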;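 note: 0% = plate median of test compound wells and 100% = 2 mM ZnCl2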
EBNA-1 inhibitor – blocks EBNA-1 binding to DNA; EBNA-1 DNA binding, fluorescence polarization; inhibition, % at 14.8 µM; 300,000 compounds, 0.34% hits; AID 1950; in the data active = inhibition above about 28%
HCV NS3 hel inh – inhibitors of Hepatitis C virus NS3 helicase; NS3 helicase DNA unwinding, Cy5 molecular beacon fluorescence; inhibition, % at 10.9 µM; 290,000 compounds, 0.56% hits;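 active = inhibition above the mean of all tested compounds plus 3 SD, set per campaign, cut at about 35% in these data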;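 note: 0% = DMSO wells and 100% = thioflavine S control wells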
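test system = hepatitis C virus NS3 helicase domain fragment enzyme | reagent = annealed dual-labelled DNA beacon duplex, ATP-started | times = 1 h at 25 °C | detection = Cy5 fluorescence, 0 and 60 min reads | read-out basis = percent inhibition from t60/t0 fluorescence ratio | control set = DMSO and thioflavine S | replication = one well per compound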
HCV core dimer – HCV core protein dimerization inhibition; TR-FRET GST/Flag-core106 dimerization, 1536-well; 300,000 compounds, 0.33% hits; inhibition, % at 5 µM; AID 1899;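 active = inhibition above the mean of all tested compounds plus 3 SD, set per screening campaign, cut at about 45% in these data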
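Test system: GST/Flag-tagged HCV core106 proteins; Medium: KF-containing HEPES buffer, pH 7.45, DTT, CHAPS, BSA; Times: compound-protein-antibody incubation 4 h at 22.5 °C; Detection: TR-FRET 671 and 617 nm emission; Benchmarks: wells lacking GST-core106 and wells with excess unlabelled core106.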
PfM18AAP inh-2 – PfM18AAP inhibition, confirmation; shares compounds with PfM18AAP inh-1; 2,400 compounds, 28% hits; inhibition, % at 7.35 µM; recombinant PfM18AAP, H-Glu-NHMec fluorogenic cleavage;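 active = mean inhibition over replicate wells above the hit cutoff set for the earlier primary screen, cut at about 29% in these data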;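 note: 0% = median of test compound wells and 100% = 2 mM ZnCl2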
CTSL1 counter – counter-screen for PFM18AAP inhibitors: confirmation of human cathepsin L inhibitors; purified cathepsin L1, Z-Leu-Arg-MCA fluorescence; inhibition, % at 5.96 µM; 2,400 tested, under 10 active; shares compounds with PfM18AAP inh-1; AID 2178;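 active = average inhibition across replicates above the hit cutoff set in the earlier primary screen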;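 note: 0% = median of test compound wells and 100% = Z-Phe-Ala-diazomethylketone 1 µM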
* = called active by the depositor; ? = inconclusive; . = no result shown.

SMILES	ALR H2O2 inh	ZTA DNA inh	PfM18AAP inh-1	EBNA-1 inhibitor	HCV NS3 hel inh	HCV core dimer	PfM18AAP inh-2	CTSL1 counter
Clc1ccc(Nc2ncn[nH]2)cc1	22	-10	34*	-12	18	-3	18	4
Cc1ccc(S(=O)(=O)N2CCCC(C(=O)NCC3CCCO3)C2)cc1 (centres undefined)	-6	-16	-6	-3	8	-12	.	.
COc1ccc(CNC(=O)c2ccccc2SCC(=O)N2CCCC2)cc1OC	-6	3	.	-4	.	0	.	.
Cc1ccc(-c2ccc(/C=N/c3ncn[nH]3)o2)cc1Cl	64	5	37*	-7	-7	14	43*	2
O=c1[nH]c(Nc2ccc3c(c2)OCCO3)nnc1Cc1ccc(Cl)cc1	-1	-12	3	-11	2	-7	.	.
Oc1ccc(O)c(-c2cnns2)c1	99*	5	86*	3	1	-5	90*	1
CCCn1c(=S)[nH]c2sc3c(c2c1=O)CCCC3	.	-8	-2	-9	18	-1	.	.
CC(=O)/C(=N/Nc1cccc(C)c1)N1CCOCC1	99*	-3	42*	-8	-1	-3	-68	27*
Cc1[nH]c(=O)c(C#N)c(C)c1CCC(=O)NCc1ccc(Cl)cc1	.	-11	6	-14	17	-7	.	.
Cc1ccc(CN2C3=NCCN3c3ccccc32)cc1	.	-12	-17	-9	5	0	.	.
Cc1cc(NNC(=O)Nc2cccc(Cl)c2)nc2c1c(C)nn2C	-7	-7	39*	-5	-12	-1	28	3
Cn1c(NCc2cc(Br)ccc2O)nc2ccccc21	43	11	20	-7	-10	-8	.	.
Cc1c(Cl)ccc2c1NC(=O)[C@]21[C@@H]2C(=O)N(Cc3ccccc3)C(=O)[C@@H]2[C@@H]2CCCN21	-7	-14	-2	16	-7	34	.	.
CCOc1ccc(CC(=O)N2CCN=C2SC)cc1	-4	-12	2	-5	-16	-2	.	.
CC1CCN(S(=O)(=O)c2cccc(-c3csc(-c4cccnc4)n3)c2)CC1	-24	1	4	-14	2	10	.	.
O=C(CSc1nnc(-c2ccco2)o1)c1ccc(F)c(F)c1	28	-1	3	3	6	5	.	.
O=C(Cc1c(F)cccc1Cl)NNC(=O)c1ccccc1Cl	-5	-10	.	.	.	.	.	.
O=C(N/N=C/c1c[nH]c2ccccc12)c1ccc(O)c(O)c1	99*	27	70*	-2	23	-3	50*	2
O=C(CN1CCc2cc3c(cc2C1)OCCCO3)Nc1cccc([N+](=O)[O-])c1	-9	3	35*	-1	-49	-11	1	0
NC(=O)c1c(NC(=O)c2cccnc2)sc2c1CCCC2	3	-11	5	-12	4	8	.	.
O=C(N/N=C/c1ccc(O)c(O)c1)c1cc(-c2ccccc2)nc2ccccc12	74	10	61*	18	-12	5	48*	-5
Cc1c(Cl)cccc1NC(=O)CSc1nncn1-c1ccccn1	-22	-1	1	5	0	-1	.	.
CC[n+]1c(/C=C/C=C/N(C(C)=O)c2ccccc2)sc2cc(OC)ccc21	?	-4	43*	7	13	-8	-36	1
O=c1[nH][nH]c(=S)n1-c1ccccc1C(F)(F)F	.	.	61*	.	-7	.	18	-3
CCN(CC(=O)Nc1c(F)cccc1F)C(=O)COc1ccc2c(c1)CCC2	-2	-4	.	-4	.	1	.	.
SMILES	ALR H2O2 inh	ZTA DNA inh	PfM18AAP inh-1	EBNA-1 inhibitor	HCV NS3 hel inh	HCV core dimer	PfM18AAP inh-2	CTSL1 counter
O=C(CN1CCN(c2ccc(O)cc2)CC1)Nc1cc(S(=O)(=O)N2CCCC2)ccc1Cl	90*	5	36*	-6	10	25	-14	-3
COc1ccc(CNC(=O)C2CCCN(S(=O)(=O)c3ccc(-n4cnnn4)cc3)C2)cc1 (centres undefined)	-2	5	0	7	-5	-1	.	.
CCn1c(O)c(/C=N/n2cnnc2)sc1=S	98*	-9	59*	-3	12	-12	57*	2
N#CCC(=O)N/N=C/c1ccc(Cl)cc1	-5	-7	26	15	3	-2	.	.
CCN(CC)c1ccc(C2C3CCCCC3(O)CCN2CC(=O)N2CCCCC2)cc1 (centres undefined)	99*	3	49*	2	-14	10	-8	4
Cc1ccc(NC(=O)CSCC(=O)NCCc2ccccc2)c(C)c1	-2	-6	.	.	.	.	.	.
CCCCOc1ccccc1/C=N/NC(=O)CC#N	3	3	38*	3	11	-1	-13	-6
O=C(NC(=S)NNC(=O)c1ccccc1O)c1ccco1	28	9	33*	-8	-7	-1	30*	2
CCc1ccc(C(=O)NNc2ccc(S(N)(=O)=O)cc2)cc1	-8	5	35*	-5	-1	1	-10	1
COc1cc(C(C(=O)NCc2ccccc2)N(C(=O)c2snc(C(N)=O)c2N)C2CCCC2)cc(OC)c1OC (centres undefined)	-1	6	4	4	-2	9	.	.
NC(=S)N/N=C/c1coc2ccc(O)cc2c1=O	22	11	69*	-4	2	0	42*	6
O=C(CSc1n[nH]c(-c2ccccc2Br)n1)NC(=O)NCc1ccco1	1	-4	1	-2	2	6	.	.
CC1(NC(=O)Cc2c(F)cccc2Cl)CCS(=O)(=O)C1 (centres undefined)	-4	.	.	.	.	.	.	.
Cc1cc(C)nc(SCC(=O)c2ccc(O)c(O)c2)n1	18	-9	50*	-1	19	-2	28	7
Cc1cc(C)cc(NC(=O)CCc2c(C)nn(-c3ccc(N4CCOCC4)nn3)c2C)c1	-2	8	-1	-2	-4	9	.	.
O=C(NC(=S)NNC(=O)c1ccco1)c1ccc(F)cc1	?	0	12	15	-3	9	.	.
O=C1c2ccccc2C(=O)N1c1ncn[nH]1	-20	8	44*	-9	-11	0	-4	-2
CCOC(=O)COc1ccc(C(c2c(C)[nH][nH]c2=O)c2c(C)[nH][nH]c2=O)cc1	-12	-19	34*	7	1	1	-3	0
Oc1ccc(N2CCN(c3ccnc4cc(Cl)ccc34)CC2)cc1	69	10	38*	11	-14	-35	-13	2
O=C(NCc1ccccn1)c1n[nH]c2ccccc12	-2	0	37*	1	9	2	-8	-3
CN(Cc1ccccc1OCCO)CC1CCCN(CCc2ccc(Cl)cc2)C1 (centres undefined)	.	-6	-1	-8	-9	2	.	.

High-throughput results deposited in PubChem by several laboratories.
